According to ChEMBL document CHEMBL1221292, “Design, synthesis, and evaluation of quinazoline T cell proliferation inhibitors” (Bioorg Med Chem, 2010):
One block for each molecule: values may come before it. Active and inactive are the calls of the source. The calls are words filed in the database; no cut-off is given here.

Experiments:
PBMC [1] = test: Antiproliferative activity against ConA-stimulated human PBMC after 72 hrs by BrdU incorporation assay; type: functional, cell-based
Summary of the method: (§1)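 Cells grown in RPMI at 37 °C, 5% CO2, then serum-starved 12 h. PBMC stimulated with ConA 10 µg/mL; Jurkat need no stimulation. 1 × 10^5 cells cultured 3 days with or without inhibitor, duplicate wells. Labelled with 10 µM BrdU, DNA denatured, anti-BrdU-POD added, colorimetric TMB read-out; IC50 derived.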

Jurkat [2] = test: Antiproliferative activity against human Jurkat cells after 72 hrs by BrdU incorporation assay; type: functional, cell-based; summary of the method: as §1
PBMC [3] = test: Inhibition of anti-TCR-stimulated IL2 production in human PBMC cells […] after 12 hrs by ELISA; type: functional, cell-based
Summary of the method: (§2)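 Jurkat or PBMC treated 12 h with 1 µM, 0.5 µM or no inhibitor. 1 × 10^6 cells were then stimulated 12 h with plate-bound anti-TCR C305 (1:500) alone, or with anti-CD28 (1:100) and/or PMA (50 ng/ml); ionomycin 1 µM was also used. Cells spun out at 130g. Supernatant IL-2 measured by ELISA, absorbance 450 nm.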

Jurkat [4] = test: Inhibition of PMA/anti-CD28-stimulated IL2 production in human Jurkat cells […] after 12 hrs by ELISA; type: functional, cell-based; summary of the method: as §2
Jurkat [5] = test: Inhibition of TCR-mediated Zap70 phosphorylation in human Jurkat cells after 16 hrs by Western blotting; type: cell-based
Summary of the method: (§3)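 Jurkat treated 16 h with inhibitor, then stimulated 1 min at 37 °C with C305 (1:500) or mock PBS. Cells lysed at 2 × 10^7 cells/mL in NP-40 buffer with phosphatase and protease inhibitors. SLP-76 immunoprecipitated; pTyr detected by Western blot with 4G-10. For ZAP-70 activity, ZAP-70 IP was incubated with recombinant His-SLP-76 and 5 µM ATP for 15 min at 30 °C, then blotted for pTyr.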

Jurkat [6] = test: Inhibition of TCR-mediated SLP76 phosphorylation in human Jurkat cells after 16 hrs by Western blotting; type: cell-based; summary of the method: as §3
Jurkat [7] = test: Antiproliferative activity against non-stimulated human Jurkat cells after 72 hrs by BrdU incorporation assay; type: functional, cell-based; summary of the method: as §1
Jurkat [8] = test: Antiproliferative activity against ConA-stimulated human Jurkat after 72 hrs by BrdU incorporation assay; type: functional, cell-based
PBMC [9] = test: Antiproliferative activity against non-stimulated human PBMC after 72 hrs by BrdU incorporation assay; type: cell-based
[10] = Antiproliferative activity against stimulated human keratinocytes after 72 hrs by BrdU incorporation assay; type: functional, cell-based; conditions: Keratinocyte
PC-3 [11] = test: Antiproliferative activity against non-stimulated human PC3 after 72 hrs by BrdU incorporation assay; type: functional, cell-based; conditions: PC-3, 72 h
PC-3 [12] = test: Antiproliferative activity against stimulated human PC3 after 72 hrs by BrdU incorporation assay; type: functional, cell-based; conditions: PC-3, 72 h
HEK293 [13] = test: Antiproliferative activity against non-stimulated human HEK293 cells after 72 hrs by BrdU incorporation assay; type: functional, cell-based; conditions: HEK293, 72 h
HEK293 [14] = test: Antiproliferative activity against FCS-stimulated human HEK293 cells after 72 hrs by BrdU incorporation assay; type: functional, cell-based; conditions: HEK293, 72 h
Summary of the method: (§4)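 Non-hematopoietic lines grown in DMEM, serum-starved 12 h, then stimulated: 10% FCS (HEK293, A375), PDGF 30 ng/mL (NIH 3T3), EGF 30 ng/mL (MDA-MB-231). 1 × 10^5 cells cultured 3 days over increasing inhibitor concentrations, duplicate wells. Proliferation by 10 µM BrdU labelling with colorimetric anti-BrdU-POD ELISA (TMB).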

A-375 [15] = test: Antiproliferative activity against non-stimulated human A375 cells after 72 hrs by BrdU incorporation assay; type: functional, cell-based; conditions: A-375, 72 h
A-375 [16] = test: Antiproliferative activity against FCS-stimulated human A375 cells after 72 hrs by BrdU incorporation assay; type: functional, cell-based; conditions: A-375, 72 h; summary of the method: as §4
NIH3T3 [17] = test: Antiproliferative activity against non-stimulated mouse NIH/3T3 cells after 72 hrs by BrdU incorporation assay; type: functional, cell-based; conditions: NIH3T3, 72 h
NIH3T3 [18] = test: Antiproliferative activity against PDGF-stimulated mouse NIH/3T3 cells after 72 hrs by BrdU incorporation assay; type: functional, cell-based; conditions: NIH3T3, 72 h; summary of the method: as §4
MDA-MB-231 [19] = test: Antiproliferative activity against non-stimulated human MDA-MB-231 cells after 72 hrs by BrdU incorporation assay; type: functional, cell-based; conditions: MDA-MB-231, 72 h
PBMC [20] = test: Cell cycle arrest in human PBMC assessed as accumulation at G2 phase by flow cytometry; type: functional
Summary of the method: (§5)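 PBMC treated with inhibitor 12 and 24 h, then pelleted, PBS-washed and fixed in cold 70% ethanol for at least 12 h. RNase A added for 30 min in the dark, then propidium iodide; DNA content analysed by FACS for G2 and sub-G1 fractions.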

PBMC [21] = test: Cell cycle arrest in human PBMC assessed as accumulation at subG1 phase by flow cytometry; type: functional; summary of the method: as §5
Jurkat [22] = test: Inhibition of anti-TCR-stimulated IL2 production in human Jurkat cells […] by ELISA; type: functional, cell-based; summary of the method: as §2
Jurkat [23] = test: Inhibition of anti-TCR/antiCD28-stimulated IL2 production in human Jurkat cells […] after 12 hrs by ELISA; type: functional, cell-based; summary of the method: as §2
PBMC [24] = test: Inhibition of PMA/anti-CD28-stimulated IL2 production in human PBMC cells up to 5 uM after 12 hrs by ELISA; type: functional, cell-based; summary of the method: as §2
PBMC [25] = test: Inhibition of anti-TCR/PMA-stimulated IL2 production in human PBMC cells […] after 12 hrs by ELISA; type: functional, cell-based; summary of the method: as §2
Splenocyte [26] = test: Inhibition of irradiated BALB/c mouse splenocyte-stimulated IL2 secretion in 2C mouse splenocyte after 72 hrs by mixed lymphocyte reaction; type: functional, cell-based
Summary of the method: (§6)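 MLR: splenocytes from 2c mice stimulated by irradiated BALB/c splenocytes in the presence of compound at the specified concentrations, 96-well cultures up to 72 h. Supernatants collected at 24, 48 and 72 h; IL-2 measured by ELISA at 450 nm.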

Splenocyte [27] = test: Inhibition of irradiated BALB/c mouse splenocyte-stimulated IL2 secretion in 2C mouse splenocyte at 1 uM after 24 hrs by mixed lymphocyte reaction; type: functional, cell-based; summary of the method: as §6
PBMC [28] = test: Antiproliferative activity against ODN2006-stimulated human PBMC after 72 hrs by BrdU incorporation assay; type: functional, cell-based
Summary of the method: (§7)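 PBMC isolated from healthy donor blood on Ficoll. CD3+ T cells purified with anti-CD3 (autoMACS), identity confirmed as CD3+ by flow cytometry; CD3-depleted PBMC also kept. Stimulation: ConA (10 µg/mL), ODN2006 (0.5 µg/mL) or LPS (50 µg/mL); depleted PBMC got ODN2006 or LPS. Cultured 72 h with inhibitor. Read-out was BrdU uptake, normalized to maximal proliferation without inhibitor.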

PBMC [29] = test: Antiproliferative activity against LPS-stimulated human PBMC after 72 hrs by BrdU incorporation assay; type: functional, cell-based; summary of the method: as §7
PBMC [30] = test: Antiproliferative activity against CD3+ expressing human PBMC after 72 hrs by BrdU incorporation assay; type: functional, cell-based; summary of the method: as §7
PBMC [31] = test: Antiproliferative activity against CD3 deficient human PBMC after 72 hrs by BrdU incorporation assay; type: functional, cell-based; summary of the method: as §7
MDA-MB-231 [32] = test: Antiproliferative activity against stimulated human MDA-MB-231 cells after 72 hrs by BrdU incorporation assay; type: functional, cell-based; conditions: MDA-MB-231, 72 h; summary of the method: as §4

SMILES: Cc1ccc(Nc2nc(-c3cc(O)c(O)c(O)c3)nc3ccccc23)cc1
- IC50 (PBMC [1]): 850 nM
- IC50 (Jurkat [2]): 850 nM
- inhibition (Splenocyte [26]): Active

SMILES: CCCCCCCCOc1ccc(Nc2nc(-c3cc(O)c(O)c(O)c3)nc3ccccc23)cc1
- IC50 (PBMC [1]): 4530 nM
- IC50 (Jurkat [2]): 4250 nM

SMILES: Oc1cc(-c2nc(Nc3ccc4c(c3)OCO4)c3ccccc3n2)cc(O)c1O
- IC50 (PBMC [1]): 5500 nM
- IC50 (Jurkat [2]): 800 nM

SMILES: Oc1ccc(Nc2nc(-c3cc(O)c(O)c(O)c3)nc3ccccc23)cc1
- IC50 (PBMC [1]): 970 nM
- IC50 (Jurkat [2]): 1120 nM

SMILES: COc1ccc(CNc2nc(-c3cc(OC)c(OC)c(OC)c3)nc3ccccc23)cc1
- IC50 (PBMC [1]): 500 nM
- IC50 (Jurkat [2]): 1100 nM

SMILES: COc1ccc(CNc2nc(-c3cc(O)c(O)c(O)c3)nc3ccccc23)cc1
- IC50 (PBMC [1]): 3260 nM
- IC50 (Jurkat [2]): 5430 nM

SMILES: CCCCCCCCOc1ccc(Nc2nc(-c3cc(OC)c(OC)c(OC)c3)nc3ccccc23)cc1
- IC50 (PBMC [1]): 2400 nM
- IC50 (Jurkat [2]): 850 nM

SMILES: Oc1cc(-c2nc(Nc3ccc4nc[nH]c4c3)c3ccccc3n2)cc(O)c1O
- IC50 (PBMC [1]): 4340 nM
- IC50 (Jurkat [2]): 2570 nM

SMILES: Oc1cc(-c2nc(NCc3ccc(Cl)c(Cl)c3)c3ccccc3n2)cc(O)c1O
- IC50 (PBMC [1]): 2600 nM
- IC50 (Jurkat [2]): 3640 nM

More lines, main results first:

- IC50 (Jurkat [2]): 600 nM
SMILES: COc1cc(-c2nc(Nc3ccc4c(c3)OCO4)c3ccccc3n2)cc(OC)c1OC
- IC50 (PBMC [1]): 380 nM

- IC50 (Jurkat [2]): 29 nM
- IC50 (Jurkat [7]): 50 nM
- IC50 (Jurkat [8]): 100 nM
- IC50 (PC-3 [11]): 10000 nM
- IC50 (PC-3 [12]): > 10000 nM
- IC50 (A-375 [15]): 800 nM
- IC50 (A-375 [16]): > 10000 nM
- IC50 (MDA-MB-231 [19]): > 10000 nM
- IC50 (MDA-MB-231 [32]): > 10000 nM
SMILES: COc1cc(-c2nc(Nc3ccc(C)cc3)c3ccccc3n2)cc(OC)c1OC
- inhibition (PBMC [3]): inactive
- inhibition (Jurkat [4]): inactive
- inhibition (Jurkat [5]): Dose-dependent effect
- inhibition (Jurkat [6]): Dose-dependent effect
- IC50 (PBMC [1]): 70 nM
- IC50 (PBMC [9]): 50 nM
- IC50 [10]: > 10000 nM
- IC50 (HEK293 [13]): 10000 nM
- IC50 (HEK293 [14]): 10000 nM
- IC50 (NIH3T3 [17]): 3000 nM
- IC50 (NIH3T3 [18]): 7000 nM
- Activity (PBMC [20]): 50%
- Activity (PBMC [21]): 9.5%
- inhibition (Jurkat [22]): inactive
- inhibition (Jurkat [23]): inactive
- inhibition (PBMC [24]): inactive
- inhibition (PBMC [25]): inactive
- inhibition (Splenocyte [26]): inactive
- inhibition (Splenocyte [27]): inactive
- IC50 (PBMC [28]): 500 nM
- IC50 (PBMC [29]): 500 nM
- IC50 (PBMC [30]): 100 nM
- Activity (PBMC [31]): Active

- IC50 (Jurkat [2]): 1500 nM
SMILES: COc1cc(-c2nc(Nc3ccc4nc[nH]c4c3)c3ccccc3n2)cc(OC)c1OC
- IC50 (PBMC [1]): 430 nM

- IC50 (Jurkat [2]): 530 nM
SMILES: COc1cc(-c2nc(Nc3ccc(Cl)cc3)c3ccccc3n2)cc(OC)c1OC
- IC50 (PBMC [1]): 300 nM

- IC50 (Jurkat [2]): 480 nM
SMILES: COc1cc(-c2nc(NCc3ccc(N)cc3)c3ccccc3n2)cc(OC)c1OC
- IC50 (PBMC [1]): 380 nM

- IC50 (Jurkat [2]): 180 nM
SMILES: COc1cc(-c2nc(Nc3ccc(OC(F)(F)F)cc3)c3ccccc3n2)cc(OC)c1OC
- IC50 (PBMC [1]): 400 nM

- IC50 (Jurkat [2]): 380 nM
SMILES: COc1cc(-c2nc(Nc3ccccc3)c3ccccc3n2)cc(OC)c1OC
- IC50 (PBMC [1]): 280 nM

- IC50 (Jurkat [2]): 700 nM
SMILES: COc1cc(-c2nc(Nc3ccc4[nH]ncc4c3)c3ccccc3n2)cc(OC)c1OC
- IC50 (PBMC [1]): 600 nM
